In ChEMBL document CHEMBL4673343, “Lythrum salicaria Ellagitannins Stimulate IPEC-J2 Cells Monolayer Formation and Inhibit Enteropathogenic Escherichia coli Growth and Adhesion” (J Nat Prod, 2020):
Calls of active or inactive are those of the source. No cut-off for these calls is given here.

Experiments:
[1] = test system: IPEC-J2; assay: Induction of claudin-4 protein expression in porcine IPEC-J2 cells at 20 uM after 6 days by Western blot analysis; type: functional, cell-based; settings: Sus scrofa domesticus, time 6.0 day
Method in brief: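 Inserts were treated apically with 20 μM from day 7, with medium renewed at day 10. At day 13 cells were lysed and protein equalized by BCA, then run on SDS–PAGE and transferred to nitrocellulose. Blots were probed with mouse anti-claudin 4 and an HRP secondary and detected by ECL. Band intensity was normalized to β-actin and expressed as fold over PBS control.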

[2] = test system: IPEC-J2; assay: Induction of porcine IPEC-J2 cells monolayer development assessed as increase in transepithelial electrical resistance at 20 uM after 6 days by voltammetric method; type: functional, cell-based; settings: Sus scrofa domesticus, time 6.0 day
Method in brief: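 IPEC-J2 cells were seeded at 5 × 10^5/insert (0.4 μm PET) and cultured until TEER exceeded 1 kΩ cm2 (day 7). Apical medium was then replaced with 20 μM compound or PBS and renewed at day 10, with basolateral medium changed in parallel. TEER was read with an EVOM2 chopstick electrode at days 10 and 13. Mann–Whitney test versus PBS.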

Row | SMILES | Activity [1] | Activity [2]
1 | O=C(O[C@@H]1COC(=O)c2cc(O)c(O)c(O)c2-c2c(cc(O)c(O)c2O)C(=O)O[C@H]1[C@@H]1OC(=O)c2cc(O)c(O)c(O)c2-c2c(O)c(O)c(O)c3c2C(=O)O[C@H]1[C@@H]3O)c1cc(O)c(O)c(O)c1Oc1cc2c(c(O)c1O)-c1c(cc(O)c(O)c1O)C(=O)OC[C@H]1OC(=O)c3cc(O)c(O)c(O)c3-c3c(O)c(O)c(O)c4c3C(=O)O[C@H]([C@H]3OC(=O)c5c-4c(O)c(O)c(O)c5[C@@H]3O)[C@@H]1OC2=O | Active | Active
2 | O=C(O[C@@H]1COC(=O)c2cc(O)c(O)c(O)c2-c2c(cc(O)c(O)c2O)C(=O)O[C@H]1[C@@H]1OC(=O)c2cc(O)c(O)c(O)c2-c2c(O)c(O)c(O)c3c2C(=O)O[C@H]1[C@H]3O)c1cc(O)c(O)c(O)c1Oc1cc2c(c(O)c1O)-c1c(cc(O)c(O)c1O)C(=O)OC[C@H]1OC(=O)c3cc(O)c(O)c(O)c3-c3c(O)c(O)c(O)c4c3C(=O)O[C@H]([C@H]3OC(=O)c5c-4c(O)c(O)c(O)c5[C@@H]3O)[C@@H]1OC2=O | Active | Active
3 | O=C1OC[C@H]2OC(=O)c3cc(O)c(O)c(O)c3-c3c(O)c(O)c(O)c4c3C(=O)O[C@H]([C@H]3OC(=O)c5c-4c(O)c(O)c(O)c5[C@@H]3O)[C@@H]2OC(=O)c2cc(O)c(O)c(O)c2-c2c1cc(O)c(O)c2O |  | Active
